# Measurements gathered from unrelated publications.
# Lines come from different studies, so protocols differ.
Compound,target or system,test,test system,setting,endpoint,value
CCCCCCCCCCCC(=O)NC(C)(C)C(=O)N1CCC[C@H]1C(=O)NC(C)(C)C(=O)NC(C)(C)C(=O)N1CCC[C@H]1C(=O)NC(C)(C)C(=O)NC(C)(C)C(=O)N1CCC[C@H]1C(=O)N[C@@H](C)C(=O)NC(C)(C)C(=O)NCCC(=O)N[C@@H](C)C(=O)NC(C)(C)C(=O)NC(C)(C)C(=O)NCCC(=O)NC(C)(C)C(=O)NC(C)(C)C(=O)NC(C)(C)C(=O)N[C@@H](C)C(=O)NCCC(=O)O,MDA-MB-231,"cell growth or viability, MTT",,24 h,IC50,1000 nM
CN(C)CCc1c[nH]c2ccccc12,,,"human, plasma","intravenous, 9 mg, 7 min, healthy volunteers, infusion",concentration,15.9 ng/mL
CONC(=O)[C@H]1[C@@H](O)[C@@]2(O)c3c(OC)cc(OC)cc3O[C@@]2(c2ccc(OC)cc2)[C@@H]1c1ccccc1,MDA-MB-231,"cell growth or viability, SRB",,,IC50,1.9 nM
CC(=O)NC(CC(C)C)C(=O)NC(CC(C)C)C(=O)NC(Cc1ccc(O)cc1)C(N)=O (centres unmarked),"ABCB1 (Cricetulus griseus, UniProt P21448)","binding, fluorescence",,,Kd,28 µM
COc1ccc(C(=O)Nc2ccccc2C(=O)N[C@H](C(=O)N[C@H](CO)C(C)C)C(C)C)cc1,MRC5,"cell growth or viability, MTT",,72 h,CC50,> 250 µM
C=C(C)[C@@H]1CC[C@]2(NCCN3CCS(=O)(=O)CC3)CC[C@]3(C)[C@H](CC[C@@H]4[C@@]5(C)CC=C(C6=CC[C@@](COc7ncccc7C#N)(C(=O)O)CC6)C(C)(C)[C@@H]5CC[C@]43C)[C@@H]12,,,"human, plasma","oral, 100 mg, 24 h, fed, tablet",concentration,408 ng/mL
CC(C)[C@H](NC(=O)c1ccccc1NC(=O)c1ccccc1)C(=O)N[C@H](CO)C(C)C,MRC5,"cell growth or viability, MTT",,72 h,CC50,> 250 µM
CC(C)=CCOc1c2occc2cc2ccc(=O)oc12,MRC5,"cell growth or viability, MTT",,24 h,IC50,> 100000 nM
